Source: PubChem (several laboratories)
The list is not random: actives were taken first. Their share in the collection is about 29%.
CYP2C19 inhib: inhibitors of human CYP2C19. P33261. CYP2C19 Supersomes, luciferin-H EGE luminescence, 30 min. inhibition, % at 5 µM. actives 21% (n = 96,000);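 active means CYP2C19 inhibition above a set limit at 5 µM in the primary screen, cut at about 50% in these data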;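 further: plate controls were negative control wells for no effect and 2.5 mM tranylcypromine positive control for full effect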
Target sequence (P33261 whole entry, looked up): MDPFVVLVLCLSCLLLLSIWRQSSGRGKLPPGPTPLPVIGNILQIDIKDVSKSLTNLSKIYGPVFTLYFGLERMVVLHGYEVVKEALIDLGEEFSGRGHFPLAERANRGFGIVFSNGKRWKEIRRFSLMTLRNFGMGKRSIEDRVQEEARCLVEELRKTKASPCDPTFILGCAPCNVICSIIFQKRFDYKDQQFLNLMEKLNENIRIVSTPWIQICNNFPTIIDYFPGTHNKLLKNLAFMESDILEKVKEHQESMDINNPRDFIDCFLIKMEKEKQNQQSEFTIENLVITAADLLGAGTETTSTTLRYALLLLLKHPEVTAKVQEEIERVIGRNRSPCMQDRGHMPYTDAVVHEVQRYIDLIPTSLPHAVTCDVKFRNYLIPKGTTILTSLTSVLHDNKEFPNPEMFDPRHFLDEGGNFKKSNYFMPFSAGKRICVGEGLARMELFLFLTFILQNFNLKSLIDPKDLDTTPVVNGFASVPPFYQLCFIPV
E coli WT exp: blocks growth of wild type E. coli BW25113. OD600 absorbance. growth inhibition, % at 100 µM. actives 0.15% (n = 98,000);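 active means growth inhibition above about 50% at one test dose, limit read from the data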;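 further: growth measured after 20 h incubation at 37 °C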
CYP2C19 act: cytochrome P450 2C19 (human) activation. P33261. recombinant CYP2C19, luciferin-H EGE luminescence; hits give high values; 0 = fully inhibited enzyme, 1 = untreated enzyme. activation factor at 5 µM. 96,000 tested, under 10 active. AID 1025;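 active means activation factor of at least 2 at 5 µM in the primary screen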;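 further: 0 = wells with 2.5 mM tranylcypromine and 1 = vehicle-only wells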
Ecoli tolC: growth inhibitors of E. coli BW25113 tolC mutant | OD615 | growth inhibition, % at 10 µM (by protocol) | actives 2.2% (n = 65,000);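 active means growth inhibition at or above a cutoff equal to the mean over every tested compound plus 3 SD, cut at about 60% in these data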;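 further: growth measured after 20 h incubation at 37 °C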
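test system = E. coli BW25113 ΔtolC::kan bacteria | medium = LB with kanamycin 50 µg/mL | signal = OD at 615 nm | schedule = 37 °C, 20 h exposure | evaluation = % inhibition of E. coli growth | compound dosing = one dose of 10 µM final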
CYP2C9 inh: human CYP2C9 inhibition. CYP2C9 Supersomes, luciferin-H conversion, luminescence. inhibition, % at 5 µM. actives 20% (n = 96,000). AID 777;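 active means blocking of liver enzyme CYP2C9 beyond about 50% at 5 µM, limit read from the data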
CYP2C9 activ: activators of human CYP2C9 | recombinant CYP2C9, luciferin-H conversion, luminescence; hits give high values; factor 1 = untreated enzyme, 0 = blocked | activation factor at 5 µM | actives 1.4% (n = 96,000);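 active means activation factor of 2 or more for CYP2C9 at a 5 µM dose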;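 further: 0 = sulfaphenazole-blocked wells and 1 = vehicle-only wells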
* marks the source's active call; other numbers are inactive results; . = not tested or not shown.

SMILES	CYP2C19 inhib	E coli WT exp	CYP2C19 act	Ecoli tolC	CYP2C9 inh	CYP2C9 activ
COCCNC(=O)CSc1nc2ccc(N3CCOCC3)cc2c(=O)n1Cc1ccc(OC)cc1	49	1	0.5	.	84*	0.2
CC(C)(C)c1cc(/C=N/NC(=O)Cc2nc3ccccc3[nH]2)cc(C(C)(C)C)c1O	93*	3	0.1	.	99*	0
O=C(/C=C/c1ccc(-c2ccccc2[N+](=O)[O-])o1)c1ccc(Br)cc1	21	-12	0.8	.	13	0.9
Cc1cc(NC(=O)CN2CCCC2c2nc3ccccc3s2)no1 (stereo unspecified)	20	-2	0.8	3	24	0.8
CC(=O)NC(CCS(C)(=O)=O)C(=O)Nc1ccc(F)cc1Cl (stereo unspecified)	7	4	0.9	-16	5	0.9
CCCCOc1ccc(/C(N)=N/O)cc1	-10	9	1.1	-8	-6	1.1
O=C(Cn1cnc2ccccc2c1=O)Nc1nnc(SCc2ccccc2)s1	-2	-11	1	.	9	0.9
COc1ccc(/C=C/C(=O)c2sc(-c3ccccc3)nc2C)cc1	-5	-8	1	.	12	0.9
CCOc1cc(NC(=O)c2ccco2)c(OCC)cc1NC(=O)c1cc(OC)c(OC)c(OC)c1	21	-18	0.8	-27	57*	0.4
CC(C)C(NC(=O)OCc1ccccc1)C(=O)OCC(=O)N1CCCCC1 (stereo unspecified)	46	-13	0.5	-5	26	0.7
CS(=O)(=O)N(CC(=O)N1CCCCCC1)c1ccc(Br)cc1	77*	4	0.2	11	37	0.6
O=c1c2cc(-c3ccccc3)sc2ncn1-n1cccc1	-22	-7	1.2	.	-31	1.3
N#CC1=C(N)SC(N)=C(C#N)C1c1cccc(Oc2ccccc2)c1	42	3	0.6	27	92*	0.1
CCCCNC(=O)CN(CCc1ccccc1)S(C)(=O)=O	72*	-8	0.3	.	25	0.7
Cc1cc(Nc2nc3ccccc3nc2Cl)n(-c2ccccc2)n1	44	5	0.6	.	28	0.7
O=C(NCC(=O)N(CCc1ccccc1)C(C(=O)NC1CCCC1)c1cccnc1)c1ccco1 (stereo unspecified)	54*	1	0.5	-1	52*	0.5
O=C(NCc1ccco1)C1CCCN(S(=O)(=O)c2cccc3nsnc23)C1 (stereo unspecified)	30	5	0.7	-24	-8	1.1
Cc1ccc(Sc2cnn(-c3ccccc3)c(=O)c2Cl)cc1	15	-7	0.9	.	44	0.6
CCOC(=O)Cn1c(N2CCOCC2)nc2c1c(=O)[nH]c(=O)n2C	4	2	1	-11	-7	1.1
CC1(C)CC(=O)C2=C(C1)N(Cc1ccco1)C(=O)C2(O)C(F)(F)F (stereo unspecified)	11	-12	0.9	-4	9	0.9
O=C(Nc1ccc2nc3n(c(=O)c2c1)CCCCC3)c1ccccn1	14	1	0.9	-8	53*	0.5
Cn1nc(C(F)(F)F)c2cc(C(=O)Nc3ccc(Cl)cc3)sc21	11	-6	0.9	.	-44	1.4
Cc1ccc(C(Sc2ccccc2)C(Cn2cncn2)C(=O)c2ccccc2)cc1 (stereo unspecified)	92*	-6	0.1	.	63*	0.4
O=C(NCc1cccnc1)C1c2ccccc2C(=O)N1Cc1ccco1 (stereo unspecified)	78*	-7	0.2	-2	21	0.8
C=CCN1C(=O)/C(=C\c2ccc(Cl)cc2)N=C1SCC(=O)NC1CCCCC1	9	-4	0.9	.	6	0.9
SMILES	CYP2C19 inhib	E coli WT exp	CYP2C19 act	Ecoli tolC	CYP2C9 inh	CYP2C9 activ
COc1ccccc1NC(=O)CN1CCN(CC(=O)Nc2ccccc2F)CC1	.	.	.	0	.	.
CCn1c(=O)cc(OCC(=O)Nc2ccc3c(c2)OCCO3)c2ccccc21	-2	-8	1	-1	5	0.9
CCN(c1ccc(NC(=O)CN2C(=O)NC3(CCOc4ccccc43)C2=O)cc1)C(C)C (stereo unspecified)	27	11	0.7	.	59*	0.4
CCOc1nc(SCCOc2ccccc2)nc(N(C)C)n1	43	7	0.6	2	10	0.9
Cc1ccc(C(=O)NNC(=S)Nc2cccc(Cl)c2Cl)cc1[N+](=O)[O-]	25	0	0.8	.	76*	0.2
CC(C)CCn1c(=O)c2ccccc2n2c(CN3C(=O)NC4(CCC(C)CC4)C3=O)nnc12 (stereo unspecified)	0	-8	1	13	13	0.9
CCOC(=O)Nc1ccc2ncn(C)c(=O)c2c1	2	3	1	-11	6	0.9
COc1ccc(-c2noc(N3CCC(C(=O)N4CCN(c5ccccn5)CC4)CC3)n2)cc1	49	2	0.5	-6	38	0.6
Cc1cccc(-c2nnc(SCc3cc(=O)[nH]c4ccccc34)n2C)c1	84*	9	0.2	4	-111	2.1*
O=[N+]([O-])c1nn(-c2ccc3c(c2)OCCO3)n(O)c1=NCCCO	2	35	1	.	13	0.9
CCS(=O)(=O)N1CCCC(C(=O)NCCCN2CCCC2=O)C1 (stereo unspecified)	-6	0	1.1	-28	-6	1.1
Fc1ccc(Cn2ccc(-c3cnc(-c4ccccc4)s3)n2)cc1	92*	3	0.1	.	97*	0
COC(=O)NCC(c1cccnc1)N1CCN(c2ccccc2OC)CC1 (stereo unspecified)	42	-4	0.6	-20	-9	1.1
O=C(CN1CCOCC1)Nc1ccccc1Cl	19	9	0.8	.	1	1
COCCNC(=O)c1cc2c(=O)n3cccc(C)c3nc2n1C	-8	.	1.1	-11	-13	1.1
CCNC(=S)NNC(=O)c1cccs1	.	3	.	.	.	.
O=C(CSc1nc2ccccc2c(=O)[nH]1)c1cccs1	39	-5	0.6	8	66*	0.3
COc1ccc(CNc2n[nH]c(NCc3ccc(OC)c(OC)c3)n2)cc1OC	-3	-3	1	-9	-1	1
CC(C)N=Cc1c(O)[nH]c2ccccc12	5	12	0.9	.	54*	0.5
CCOC(=O)N1CCN(C(=O)CN(Cc2ccccc2)S(=O)(=O)c2ccc(OC)c(C)c2)CC1	64*	0	0.4	24	27	0.7
O=c1cc(NCc2ccccc2)c2ccccc2o1	66*	4	0.3	20	-1	1
Cc1sc2nc(C3CC3)nc(NCCNS(C)(=O)=O)c2c1C	36	5	0.6	-2	76*	0.2
O=C(CN1CCN(C(c2ccccc2)c2ccccc2)CC1)NC(=O)NCc1ccco1	7	-10	0.9	6	-96	2*
COc1ccc(CN(C(=O)Cn2nnc3ccccc32)C(C(=O)NC(C)(C)C)c2ccco2)cc1 (stereo unspecified)	-1	0	1	-20	-2	1
CCN(CC)S(=O)(=O)c1cc(C(=O)N2CCc3ccccc32)ccc1Cl	28	-5	0.7	.	28	0.7
Cc1ccc(C(=O)c2ccc([N+](=O)[O-])cc2)c(C)c1	82*	16	0.2	.	60*	0.4
CCn1c(CSc2nc3ccccc3s2)nnc1SCC(=O)OC(C)(C)C	18	7	0.8	.	-9	1.1
